In ChEMBL document CHEMBL1132178, “5-Amino-1-(chloromethyl)-1,2-dihydro-3H-benz[e]indoles: relationships between structure and cytotoxicity for analogues bearing different DNA minor groove binding subunits” (J Med Chem, 1999):

What was measured:
[1] = test system: CHO-AA8; test: Tested for growth inhibition against AA8 tumor cell line(chinese hamster ovary).; assay type: functional, cell-based, Cricetulus griseus
Summary of the method: (§1)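 Log-phase cultures seeded in 96-well plates (200 AA8, 300 UV4 or 50 EMT6 cells/well), drug added after 24 h. Aerobic 4 h exposure at 37 °C under 5% CO2, then washed and regrown 4 days. Cell density read by sulforhodamine B staining. IC50 is the concentration giving 50% growth inhibition versus same-plate controls; mean of 2–5 determinations ± SEM.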

[2] = test system: EMT6; test: Tested for growth inhibition against EMT6 tumor cell line(murine mammary carcinoma).; assay type: functional, cell-based, Mus musculus; summary of the method: as §1
[3] = test system: SK-OV-3; test: Tested for growth inhibition against SKOV3 tumor cell line(human ovarian).; assay type: functional, cell-based
Summary of the method: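 Log-phase cultures of 600 SKOV3 cells/well in 96-well plates, drug added after 24 h. Aerobic 4 h exposure at 37 °C under 5% CO2, then washed and regrown 5 days. Growth read by sulforhodamine B staining. IC50 is the concentration giving 50% inhibition relative to same-plate controls; average of 2–5 determinations ± SEM.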

[4] = test system: UV4; test: The compound was tested for growth inhibition against UV4 tumor cell line(chinese hamster ovary).; assay type: functional, cell-based, Cricetulus griseus; summary of the method: as §1

Row | IC50 ([3]; Homo sapiens, SK-OV-3) | Structure (SMILES) | IC50 ([1]; Cricetulus griseus, CHO-AA8) | IC50 ([2]; Mus musculus, EMT6) | IC50 ([4]; Cricetulus griseus, UV4) | IC50 ([1]; cho-aa8) | IC50 ([2]; emt6) | IC50 ([3]; sk-ov-3) | IC50 ([4]; uv4)
1 | 13 nM | CC(=O)Nc1cc(/C=C/C(=O)N2CC(CCl)c3c2cc(N)c2ccccc32)n(C)n1 (stereo unspecified) | 10.7 nM | 4.9 nM | 5.4 nM |  |  |  | 
2 | 3.5 nM | Nc1cc2c(c3ccccc13)C(CCl)CN2C(=O)c1cc2cc(NC(=O)c3cc4ccccc4o3)ccc2[nH]1 (stereo unspecified) | 2 nM | 1.3 nM | 1.5 nM |  |  |  | 
3 | 2.7 nM | CC(=O)Nc1ccc(/C=C/C(=O)N2CC(CCl)c3c2cc(N)c2ccccc32)cc1 (stereo unspecified) | 2.6 nM | 1.2 nM | 1.4 nM |  |  |  | 
4 | 49 nM | CC(=O)Nc1cc(C(=O)Nc2cc(C(=O)N3CC(CCl)c4c3cc(N)c3ccccc43)nn2C)nn1C (stereo unspecified) | 374 nM | 212 nM | 253 nM |  |  |  | 
5 | 4.2 nM | COc1cc(OCCN(C)C)c2[nH]c(C(=O)N3CC(CCl)c4c3cc(N)c3ccccc43)cc2c1 (stereo unspecified) | 3.7 nM | 1.9 nM | 1.9 nM |  |  |  | 
6 | 0.48 nM | COc1ccc2[nH]c(/C=C/C(=O)N3CC(CCl)c4c3cc(N)c3ccccc43)cc2c1 (stereo unspecified) | 0.28 nM | 0.23 nM | 0.22 nM |  |  |  | 
7 |  | COc1cc2cc(C(=O)N3CC(CCl)c4c3cc(N)c3ccccc43)[nH]c2c(OC)c1OC (single isomer, unassigned; (-)) |  |  |  | 14 nM | 7 nM | 7.9 nM | 2.7 nM
8 | 1.5 nM | CC(=O)Nc1cccc(/C=C/C(=O)N2CC(CCl)c3c2cc(N)c2ccccc32)c1 (stereo unspecified) | 2.7 nM | 0.86 nM | 1.5 nM |  |  |  | 
9 | 1.9 nM | CN(C)CCOc1ccc(/C=C/C(=O)N2CC(CCl)c3c2cc(N)c2ccccc32)cc1 (stereo unspecified) | 1.5 nM | 0.63 nM | 0.56 nM |  |  |  | 
10 |  | COc1cc2cc(C(=O)N3CC(CCl)c4c3cc(N)c3ccccc43)[nH]c2c(OC)c1OC (single isomer, unassigned; (+)) |  |  |  | 0.21 nM | 0.13 nM | 0.54 nM | 0.14 nM
11 | 5.3 nM | COc1cc2cc(C(=O)N3CC(CCl)c4c3cc(N)c3ccccc43)[nH]c2cc1OCCN(C)C (stereo unspecified) | 3.6 nM | 2 nM | 2.1 nM |  |  |  | 

Row | Structure (SMILES) | IC50 ([3]; Homo sapiens, SK-OV-3) | IC50 ([1]; Cricetulus griseus, CHO-AA8) | IC50 ([2]; Mus musculus, EMT6) | IC50 ([4]; Cricetulus griseus, UV4) | IC50 ([1]; cho-aa8) | IC50 ([2]; emt6) | IC50 ([3]; sk-ov-3) | IC50 ([4]; uv4)
12 | CC(=O)Nc1ccc2[nH]c(C(=O)N3CC(CCl)c4c3cc(N)c3ccccc43)cc2c1 (stereo unspecified) | 17.3 nM | 12.5 nM | 5.2 nM | 7.6 nM |  |  |  | 
13 | COc1ccc(/C=C/C(=O)N2CC(CCl)c3c2cc(N)c2ccccc32)cc1 (stereo unspecified) | 0.24 nM | 0.09 nM | 0.089 nM | 0.058 nM |  |  |  | 
14 | COc1ccc2[nH]c(C(=O)N3CC(CCl)c4c3cc(N)c3ccccc43)cc2c1 (stereo unspecified) | 1.86 nM | 1.3 nM | 0.98 nM | 0.84 nM |  |  |  | 
15 | Nc1ccc2[nH]c(C(=O)N3CC(CCl)c4c3cc(N)c3ccccc43)cc2c1 (stereo unspecified) | 3 nM | 2.5 nM | 0.83 nM | 1.1 nM |  |  |  | 
16 | CCCC(=O)Nc1cc(/C=C/C(=O)N2CC(CCl)c3c2cc(N)c2ccccc32)n(C)c1 (stereo unspecified) | 22 nM | 31 nM | 5.9 nM | 16 nM |  |  |  | 
17 | CN(C)CCOc1ccc2[nH]c(C(=O)N3CC(CCl)c4c3cc(N)c3ccccc43)cc2c1 (stereo unspecified) | 7 nM | 4.1 nM | 1.3 nM | 1.7 nM |  |  |  | 
18 | COc1cccc(/C=C/C(=O)N2CC(CCl)c3c2cc(N)c2ccccc32)c1 (stereo unspecified) | 0.68 nM | 0.37 nM | 0.63 nM | 0.42 nM |  |  |  | 
19 | COc1cc2cc(C(=O)N3CC(COS(C)(=O)=O)c4c3cc(N)c3ccccc43)[nH]c2c(OC)c1OC (stereo unspecified) | 1.2 nM | 0.48 nM | 0.4 nM | 0.46 nM |  |  |  | 
